# This is a sample that favours compounds with a hit; in the whole collection about 9.4% have one here.
# Lmaj promast = Leishmania major promastigote growth inhibition; Leishmania major promastigotes, resazurin fluorescence viability; inhibition, % at 10 µM; 9% of 200,000 active; AID 1063; in the data active = inhibition above about 50%;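 also: promastigotes grown with compound for 44 hours at 28 °C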
# T cruzi repl = blocks replication of Trypanosoma cruzi. T. cruzi beta-gal in NIH3T3, luminescence, 90 h. 1.4% of 300,000 active. inhibition, % (no concentration beside the values);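 active = mean inhibition across valid replicates above about 55%, limit read from the data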;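 also: signal also drops with host cell toxicity which is not excluded here; 0% = plate median of DMSO wells and 100% = zero luminescence signal; higher percent means less beta-gal luminescence so fewer parasites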
#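 Assay system: NIH/3T3 fibroblasts plus reporter T. cruzi. Amount: NIH/3T3 cells, 5,000 per well. Buffer or medium: DMEM, 2% fetal bovine serum. Doses: compound pinned at 50 nL/well, DMSO. Schedule: ≥90 h infection period, 3 h prior cell attachment. Signal: luminescent β-galactosidase signal after 60 min lysis. Read-out: parasite load inhibition, %.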
# CSC inhib = blocks cancer stem cells; cancer stem cell-like cells viability, luminescence; inhibition, % at 7.5 µM; 1.1% of 300,000 active; AID 2717; in the data active = inhibition above about 75%; tested in HMLE shEcad cells
# SKKanGAS inh = blocks kanamycin growth of S. pyogenes SKKanGAS strain; BacTiter-Glo, 6 h; inhibition, % at 7.5 µM; 1.3% of 300,000 active; AID 1662;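 active = mean replicate score, as percent of positive control median, at least 50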;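 also: strain carries kanamycin resistance gene driven by streptokinase promoter and grows in 40 µg/ml kanamycin; loss of luminescence reflects streptokinase promoter inhibition or plain growth inhibition; 0% = median of DMSO wells and 100% = positive control at its reference dose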
# Mdm2-MdmX inh = inhibitors of human Mdm2/MdmX interaction | 3% of 330,000 active | SaOS-2 split-luciferase Mdm2/MdmX complementation, luminescence | AID 485346 | inhibition, % at 8 µM | O15151+Q00987;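 active = inhibition of at least 50% at 8 µM in the primary screen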
# Beta apoptosis = beta cell apoptosis inhibition | 0.8% of 300,000 active | INS-1E cytokine-induced death, ATP luminescence, 48 h; percent of positive-control rescue, neutral wells zero | protection from apoptosis, % (concentration not given with the values) | AID 435005;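 active = Every replicate reaches about 75%, or at least half do and their mean reaches it too, limit read from the data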;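 also: 0% = cytokine-treated negative control wells and 100% = positive control rescue; higher means more ATP so stronger rescue from cytokine killing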
# * marks the source's active call; other numbers are inactive results; · = no result shown.
SMILES,Lmaj promast,T cruzi repl,CSC inhib,SKKanGAS inh,Mdm2-MdmX inh,Beta apoptosis
Cc1cc(NCCCN2CCOCC2)n2nc(C)c(-c3ccc(F)cc3)c2n1,91*,32,46,-1,15,1
Cc1nn(S(=O)(=O)c2ccc(Cl)cc2)c(C)c1Sc1ccc([N+](=O)[O-])cc1,82*,62*,7,-4,·,86*
COc1cc(C(=O)N2CCN(C(=O)c3ccco3)CC2)c([N+](=O)[O-])cc1OC,-8,-2,-1,1,-12,-4
CCCCOc1ccc(NC(=O)CCSc2nccn2C)cc1,3,8,10,-4,4,-5
CCc1nc(NC(C)(C)C)c2cnn(-c3ccccc3)c2n1,·,21,95*,25,-10,-1
COc1cc2c(cc1OC)C(c1ccccc1Cl)N(C)CC2 (stereo not given),·,2,-5,-2,-11,1
c1ccc(COc2ccccc2CNC2CCCC2)cc1,70*,12,-14,4,37,2
COc1cc(-c2ncc3ccccn23)cc(OC)c1OC,26,0,-12,-3,20,-1
O=C(Nc1cccnc1)c1ccc(S(=O)(=O)c2ccccc2)cc1,10,-8,1,-8,-4,4
Cc1ccc2[nH]c(=O)c(C(c3nnnn3C3CCCC3)N(Cc3cccnc3)Cc3ccco3)cc2c1 (stereo not given),85*,-18,-3,5,21,-4
Nc1nc(N)c2c(n1)CCCC2,·,-1,-2,2,-23,-3
N#C/C(=C(/O)CN1CCN(c2ccccc2F)CC1)c1nc(-c2ccccc2)cs1,-9,6,39,55*,5,-3
CCCOC(=O)c1ccc(NC(=O)C(=O)NCC2CCCO2)cc1 (stereo not given),55*,-12,-7,-2,9,-5
COC(=O)/C(=C\c1ccc(O)cc1)c1nc2ccccc2[nH]1,34,-1,-14,16,-8,-9
CC1(C(=O)OCc2cc(=O)n3cc(Br)ccc3n2)CC1(Cl)Cl (stereo not given),7,4,6,-3,-130,-1
Cc1cccc(NC(=O)COc2ccc(/C=C\c3[nH]c(=O)[nH]c(=O)c3[N+](=O)[O-])cc2)c1,-6,-16,-7,-1,15,-1
Cc1nn(C)c(Cl)c1CN1CCCC(CO)(Cc2cccc(Cl)c2)C1 (stereo not given),86*,47,6,7,-25,-2
O=C(CCS(=O)(=O)c1ccc(Cl)cc1)Nc1ccc(N2CCOCC2)cc1,·,-9,-12,1,2,3
O=C(c1cnc(N2CCN(c3ccccn3)CC2)c2ccccc12)N1CCN(c2cccc(Cl)c2)CC1,45,7,45,18,45,75*
O=C(CCSc1ccc(Br)cc1)c1ccc(O)cc1,·,24,33,24,27,-17
COc1ccc(-c2cn3cc(C(F)(F)F)cc(Cl)c3n2)cc1,19,21,127*,-1,-299,-2
COc1ccc2c(COC(=O)c3cccc(S(=O)(=O)NCC(C)C)c3)cc(=O)oc2c1,·,5,0,11,9,-5
Cc1ccc(NC(=S)NCc2cccs2)c(C)c1,16,-13,·,3,10,-2
C#CCNC(=O)C1=C[C@H](C(C)(C)C)C[C@H](OCc2ccc(CO)cc2)O1,24,9,5,0,-22,-6
Cc1nc(NC(=O)COC(=O)CCc2ccccc2)c(Cl)cc1Cl,·,·,-10,·,7,-4
SMILES,Lmaj promast,T cruzi repl,CSC inhib,SKKanGAS inh,Mdm2-MdmX inh,Beta apoptosis
CN(CCCNC(=O)CSc1cc(=O)n(C)c2ccc(Cl)cc12)Cc1ccccc1,58*,50,10,0,22,-2
S=C1SCN(Cc2ccccn2)CN1Cc1ccco1,80*,·,6,-4,43,-11
COc1ccc(C)cc1NC(=O)C(OC(=O)CNC(=O)c1cc(C)cc(C)c1)c1ccccc1 (stereo not given),-3,-5,-7,-2,23,-6
C[C@@H]1CN([C@@H](C)CO)C(=O)Cc2cc(NC(=O)Nc3ccc4c(c3)OCO4)ccc2O[C@@H]1CN(C)C(=O)NC1CCCCC1,·,·,·,·,3,-1
COc1cccc(C2=NOC(C(=O)N3CCN(Cc4ccccc4)CC3)C2)c1OC (stereo not given),5,9,-6,-3,12,-1
Cc1cc(C)c(S(=O)(=O)N/N=C/c2ccc3c(c2)OCO3)c(C)c1,·,-3,-10,17,9,-31
Cc1ccc(NCCC(=O)c2cccs2)cc1,72*,8,1,2,-16,-4
CC(C)(CO)Nc1nc(Nc2ccccc2)nc(Nc2ccccc2)n1,74*,28,12,-1,14,3
COc1ccc(NC(=O)C2=C(C)NC(=S)NC2c2ccc(O)c(OC)c2)cc1 (stereo not given),-3,-10,-5,-3,38,1
COc1ccc(CN2CCN(Cc3nc4ccccc4s3)CC2CCO)c(C)c1C (stereo not given),10,61*,38,1,26,7
CCOc1ccc(-n2c(SCC(=O)Nc3ccccc3CC)nc3n[nH]c(C)c3c2=N)cc1,13,-38,2,5,43,30
Cc1ccc(-c2nc(N)sc2CC(=O)OCC(=O)NCCC(C)C)cc1,60*,-17,3,12,12,1
O=C(/C=C/c1ccc2c(c1)OCO2)NCCSCc1c(Cl)cccc1Cl,11,15,98*,28,39,-1
COc1ccc(NS(=O)(=O)c2ccc(N3CCCCC3)c(N)c2)cc1,·,·,21,·,15,102*
CCN(CCO)Cc1csc2ccc(Br)cc12,99*,19,-1,3,17,0
O=c1c2cc(Br)ccc2nc(-c2ccc(Cl)cc2)n1O,·,-22,24,89*,·,5
Cc1ccc(C)c(NC(=O)CN(C)C(=O)C2CCN(C(=O)Nc3ccccc3)CC2)c1,·,-8,·,-8,21,2
COc1ccc2c(c1)S/C(=C\C(=O)c1ccncc1)N2C,97*,14,-9,-3,-67,0
O=C(CSc1nc2ccccc2c(=O)n1-c1ccc(F)cc1)Nc1ccc2c(c1)CCC2,81*,32,-3,-1,41,8
CN1CCC(=C2c3ccccc3CC(=O)c3sccc32)CC1,18,4,-15,-1,26,-9
Cc1ccc(NC(=S)N(CCCN2CCC(C)CC2)Cc2ccco2)cc1C,82*,14,14,-2,15,-7
O=C(NCc1ccco1)c1ccc2c(=O)n(Cc3ccco3)c(SCC(=O)N3CCCC3)nc2c1,24,·,·,·,18,-2
Cc1ccccc1OCC(=O)Nc1ccccc1-c1ccccc1,·,19,37,27,0,-1
Oc1ccc(Cn2ccnc2)c2cccnc12,99*,25,·,-13,4,-3
O=C(C1CCN(Cc2ccc(F)cc2)CC1)N1CCN(C/C=C/c2ccccc2)CC1,73*,15,-2,-4,33,·
CCN1CCN(Cc2ccc(OC)c(OCc3ccccc3)c2)CC1,17,28,-3,3,9,-7

# From PubChem BioAssay
